Measurements as given in ChEMBL document CHEMBL6092177, “Applying molecular hybridization to design a new class of pyrazolo[3,4-d]pyrimidines as Src inhibitors active in hepatocellular carcinoma” (Eur J Med Chem, 2024).
≈ marks a conversion by molar mass, not a printed value. Calls of active or inactive are those of the source. The calls are words filed in the database; no cut-off is given here.

Assays:
[1] = test system: HepG2; experiment: Antiproliferative activity against human HepG2 cells assessed as cell growth inhibition measured at 24 hrs by MTT assay; settings: HepG2, 24 h
[2] = test system: HepG2; experiment: Antiproliferative activity against human HepG2 cells assessed as cell growth inhibition measured at 48 hrs by MTT assay; settings: HepG2, 48 h
[3] = test system: HepG2; experiment: Antiproliferative activity against human HepG2 cells assessed as cell growth inhibition measured at 72 hrs by MTT assay; settings: HepG2, 72 h
[4] = test system: Huh-7; experiment: Antiproliferative activity against human Huh-7 cells assessed as cell growth inhibition measured at 48 hrs by MTT assay; settings: Huh-7, 48 h
[5] = test system: Huh-7; experiment: Antiproliferative activity against human Huh-7 cells assessed as cell growth inhibition measured at 72 hrs by MTT assay; settings: Huh-7, 72 h
[6] = Thermodynamic solubility of compound by LC-MS/MS analysis; type: physicochemical; settings: read-out: Therm_solubility
Summary of the method: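 Thermodynamic solubility: solubilized compound quantified in triplicate by LC-MS/MS on a C18 column with water/ACN gradient, both with 0.1% formic acid. Calibration from DMSO standards 0.1–100 µM; LoQ below 0.01 µM.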

[7] = Apparent permeability of compound in PBS buffer at pH 7.4 incubated for 4 hrs by LC-UV-MS analysis; type: ADME; settings: not told
Summary of the method: (§1)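 PAMPA: DMSO stock diluted 1:1 with 10 mM PBS pH 7.4 as donor, through filter coated with 1% phosphatidylcholine in dodecane. Acceptor DMSO/PBS 1:1; incubated at rt for 4 h with gentle shaking. Both compartments quantified by LC-UV-MS to give Papp and % membrane retention; three independent experiments in triplicate.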

[8] = Permeability of the compound in PBS buffer at pH 7.4 assessed as membrane retention rate by PAMPA method; type: ADME; summary of the method: as §1
[9] = Metabolic stability in human liver microsome measured after 1 hr in presence of NADPH by UV/LC-MS analysis; type: ADME; settings: liver microsomes, read-out: Stability
Summary of the method: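 Compound incubated with HLM (0.2 mg/mL) and NADPH (in 48 mM MgCl2) in 10 mM PBS pH 7.4 at 37 °C for 60 min with shaking. Stopped with cold ACN, centrifuged, dried under N2 and quantified by UV/LC-MS for % unmetabolized.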

[10] = Stability in human plasma measured after 24 hrs by UV-LC/MS analysis; type: ADME, cell-free; settings: read-out: Stability
[11] = test system: Huh-7; experiment: Antiproliferative activity against human Huh-7 cells assessed as cell growth inhibition measured at 24 hrs by MTT assay; settings: Huh-7, 24 h
[12] = Stability in human plasma assessed as half life measured up to 24 hrs by UV-LC/MS analysis; type: ADME, cell-free
[13] = Inhibition of Abl (unknown origin)
[14] = Cytotoxicity against human HaCaT cells assessed as reduction in cell proliferation incubated for 24 hrs by MTT assay; type: toxicity, cell-based
[15] = Cytotoxicity against human HaCaT cells assessed as reduction in cell proliferation incubated for 48 hrs by MTT assay; type: toxicity, cell-based
[16] = Cytotoxicity against human HaCaT cells assessed as reduction in cell proliferation incubated for 72 hrs by MTT assay; type: toxicity, cell-based
[17] = Cytotoxicity against human HEK293 cells assessed as reduction in cell proliferation incubated for 24 hrs by MTT assay; type: toxicity, cell-based
[18] = Cytotoxicity against human HEK293 cells assessed as reduction in cell proliferation incubated for 48 hrs by MTT assay; type: toxicity, cell-based
[19] = Cytotoxicity against human HEK293 cells assessed as reduction in cell proliferation incubated for 72 hrs by MTT assay; type: toxicity, cell-based
[20] = test system: HepG2; experiment: Inhibition of cell colony formation in human HepG2 cells assessed as reduction in clonogenic survival at 0.5 uM incubated for 10 days by crystal violet staining based assay; type: functional; settings: HepG2, 240 h, time 10 day
Summary of the method: (§2)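 HepG2 at 1000 cells/dish in DMEM with 10% FBS, exposed to 0.25, 0.5, 1 or 2 µM for 10 days. Colonies (>50 cells) fixed with methanol, stained with 0.5% crystal violet and counted. Three independent experiments in triplicate; unpaired t-test vs untreated.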

[21] = test system: HepG2; experiment: Inhibition of cell colony formation in human HepG2 cells assessed as reduction in clonogenic survival at 1 to 2 uM incubated for 10 days by crystal violet staining based assay; type: functional; settings: dose 1-2 µM, time 10 day; summary of the method: as §2
[22] = test system: HepG2; experiment: Antiproliferative activity against human HepG2 cells assessed as inhibition of cell growth at 10 to 100 uM preincubated for 24 hrs followed by 48 hrs drug-free treatment by MTT assay; type: functional, cell-based; settings: dose 10-100 µM
Summary of the method: (§3)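 HepG2 exposed to 0.1–100 µM for 24 h (or 48 h), then washed with PBS and kept 48 h (or 24 h) in drug-free DMEM with 10% FBS. Viability by MTT. Means ± SD of three independent experiments in triplicate; ANOVA with Tukey test.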

[23] = test system: HepG2; experiment: Antiproliferative activity against human HepG2 cells assessed as inhibition of cell growth at 0.1 to 1 uM incubated for 24 hrs by MTT assay; type: functional, cell-based; settings: dose 0.1-1 µM; summary of the method: as §3
[24] = test system: HepG2; experiment: Antiproliferative activity against human HepG2 cells assessed as cell viability at 0.1 to 1 uM preincubated for 24 hrs followed by 48 hrs drug-free treatment by MTT assay; type: functional; settings: dose 0.1-1 µM; summary of the method: as §3
[25] = test system: HepG2; experiment: Induction of cell cycle arrest in human HepG2 cells assessed as accumulation of hypodiploid cells at sub G0/G1 phase incubated for 72 hrs by FACScan flow cytometer analysis relative to control; type: functional
Summary of the method: (§4)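 HepG2 treated about 2 µM for 72 h. DNA content measured by FACScan flow cytometry, red fluorescence through a 563–607 nm bandpass (FL2), 10^4 cells/sample. Phase percentages are means ± SD of three independent experiments in triplicate vs control.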

[26] = test system: HepG2; experiment: Induction of cell cycle arrest in human HepG2 cells assessed as decrease in accumulation of G0/G1 phase incubated for 72 hrs by FACScan flow cytometer analysis relative to control; type: functional; set-up: scale not given: the % may be the effect or the level left; summary of the method: as §4
[27] = test system: HepG2; experiment: Induction of cell cycle arrest in human HepG2 cells assessed as accumulation of cells at S phase incubated for 72 hrs by FACScan flow cytometer analysis relative to control; type: functional; summary of the method: as §4
[28] = test system: HepG2; experiment: Induction of cell cycle arrest in human HepG2 cells assessed as accumulation of cells at G2/M phase incubated for 72 hrs by FACScan flow cytometer analysis relative to control; type: functional; summary of the method: as §4
[29] = test system: HepG2; experiment: Inhibition of cell migration in human HepG2 cells assessed as wound closure at 0.25 uM measured at 72 hrs by T-sratch assay; settings: HepG2, 72 h

SMILES | IC50 [1] | IC50 [2] | IC50 [3] | IC50 [4] | IC50 [5] | solubility thermodynamic [6] | Papp at 4 h [7] | membrane retention [8] | remaining at 1 h [9] | remaining at 24 h [10] | IC50 [11] | also measured
O=C(Nc1cccc(O)c1)c1cnc(Nc2ncnc3c2cnn3CC(Cl)c2ccccc2)s1 (stereo not given) | 87.1 µM | 5.06 µM | 3.19 µM | 22 µM | 11.1 µM | < 0.01 µg/mL | 0.14 ×10⁻⁶ cm/s | 6.1% | > 100% | > 100% | – | –
Cn1ncc2c(Nc3ncc(C(=O)Nc4ccccc4)s3)nc(SCCN3CCOCC3)nc21 | – | – | 7.9 µM | 33.5 µM | 14 µM | < 0.01 µg/mL | 1.61 ×10⁻⁶ cm/s | 16.49% | 99.8% | 98.3% | 67.6 µM | half-life [12]: > 24 h
Cc1nc(Nc2ncc(C(=O)Nc3c(C)cccc3Cl)s2)cc(N2CCN(CCO)CC2)n1 [DASATINIB ANHYDROUS] | 23.5 µM | 9.54 µM | 7.75 µM | 16.3 µM | 12.7 µM | – | – | – | – | – | 37.5 µM | IC50 [13]: 0.0006 µM; CC50 at 24 h [14]: 20.4 µM; CC50 at 48 h [15]: 1.35 µM; CC50 at 72 h [16]: 0.22 µM; CC50 at 24 h [17]: 5.4 µM; CC50 at 48 h [18]: 0.89 µM; CC50 at 72 h [19]: 0.78 µM
Cc1ccc(O)cc1NC(=O)c1cnc(Nc2nc(SCCN3CCOCC3)nc3c2cnn3C)s1 | 59.6 µM | 13.9 µM | 2.47 µM | 28.8 µM | 10.3 µM | < 0.01 µg/mL | < 0.1 ×10⁻⁶ cm/s | 19% | > 100% | > 100% | 54.7 µM | CC50 at 24 h [14]: 92.8 µM; CC50 at 48 h [15]: 22.8 µM; CC50 at 72 h [16]: 3.27 µM; CC50 at 24 h [17]: 18.5 µM; CC50 at 48 h [18]: 6.9 µM; CC50 at 72 h [19]: 5.23 µM; inhibition at 0.5 µM [20]: 40%; Activity [21]: 24%; Activity [22]: inactive; Activity [23]: Active; Activity [24]: 15%; Activity [25]: 44.1%; Activity [26]: 10.4%; Activity [27]: 25.2%; Activity [28]: 38.5%; wound closure % at 0.25 µM [29]: ~70%
Cn1ncc2c(Nc3ncc(C(=O)Nc4cc(O)ccc4Br)s3)nc(SCCN3CCOCC3)nc21 | 12 µM | 7.31 µM | 1.55 µM | 13.7 µM | 7.21 µM | < 0.01 µg/mL | < 0.1 ×10⁻⁶ cm/s | 0.51% | > 100% | 99.5% | 26.5 µM | –
Cn1ncc2c(Nc3ncc(C(=O)Nc4cccc(O)c4)s3)nc(NCCO)nc21 | – | – | 6.52 µM | 48.8 µM | 26.1 µM | 0.01 µg/mL (≈ 0.0234 µM) | < 0.1 ×10⁻⁶ cm/s | 7.28% | > 100% | 94.5% | – | –
Cn1ncc2c(Nc3ncc(C(=O)Nc4cccc(O)c4)s3)nc(SCCN3CCOCC3)nc21 | > 50 µM | > 50 µM | > 50 µM | – | – | 0.03 µg/mL (≈ 0.0585 µM) | 0.1 ×10⁻⁶ cm/s | 3.1% | 99.4% | – | – | –
O=C(Nc1ccccc1)c1cnc(Nc2ncnc3c2cnn3CC(Cl)c2ccccc2)s1 (stereo not given) | – | 7.46 µM | 3.7 µM | 21.2 µM | 15.3 µM | < 0.01 µg/mL | 12 ×10⁻⁶ cm/s | 8.36% | 99% | 88.5% | – | –
